Assay results reported in ChEMBL document CHEMBL1123566, “Synthesis and cardiac electrophysiological activity of 2- and 3-[(substituted phenyl)alkyl]quinuclidines. Structure-activity relationships” (1987).
Values joined by “and” are separate entries in the source; they are usually repeats but may differ in a detail not shown here. Equal entries are not always repeated.

What was measured:
Canis familiaris [1] = assay: Heart rate was determined by intraduodenal administration of two dosages of 30 mg/kg of compound in anesthetized dogs. Value was reported for experiment 1; type: functional, Canis lupus familiaris
Procedure, shortened: (§1)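 Anesthetized dogs; compound given intraduodenally, generally as two doses, the second a cumulative (high) dose. LV functional refractory period and conduction time measured 15, 30 and 45 min after dosing; heart rate and blood pressure measured during nonpacing intervals. Values are % change from control, given per individual animal. Active if FRP or CT prolonged by ≥12%.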

Canis familiaris [2] = assay: Heart rate was determined by intraduodenal administration of two dosages of 30 mg/kg of compound in anesthetized dogs. Value was reported for experiment 2; type: functional, Canis lupus familiaris; procedure, shortened: as §1
Canis familiaris [3] = assay: Conduction time was determined by intraduodenal administration of 30 mg/kg (high dose) of compound in anesthetized dogs. Value was reported for experiment 1; type: functional, Canis lupus familiaris; procedure, shortened: as §1
Canis familiaris [4] = assay: Conduction time was determined by intraduodenal administration of 30 mg/kg (high dose) of compound in anesthetized dogs. Value was reported for experiment 2; type: functional, Canis lupus familiaris; procedure, shortened: as §1
Canis familiaris [5] = assay: Conduction time was determined by intraduodenal administration of 10 mg/kg (low dose) of compound in anesthetized dogs. Value was reported for experiment 1; type: functional, Canis lupus familiaris; procedure, shortened: as §1
Canis familiaris [6] = assay: Conduction time was determined by intraduodenal administration of 10 mg/kg (low dose) of compound in anesthetized dogs. Value was reported for experiment 2; type: functional, Canis lupus familiaris; procedure, shortened: as §1
Canis familiaris [7] = assay: Heart rate was determined by intraduodenal administration of two dosages of 10 mg/kg of compound in anesthetized dogs. Value was reported for experiment 1; type: functional, Canis lupus familiaris; procedure, shortened: as §1
Canis familiaris [8] = assay: Heart rate was determined by intraduodenal administration of two dosages of 10 mg/kg of compound in anesthetized dogs. Value was reported for experiment 2; type: functional, Canis lupus familiaris; procedure, shortened: as §1
Canis familiaris [9] = assay: Left ventricular refractory period was determined by intraduodenal administration of 10 mg/kg (low dose) of compound in anesthetized dogs. Value was reported for experiment 1; type: functional, Canis lupus familiaris, Cardiac ventricle; settings: 10 mg/kg
Procedure, shortened: (§2)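 Anesthetized dogs received two intraduodenal doses, the second cumulative (low dose/high dose). Left ventricular FRP and CT were measured 15, 30 and 45 min after dosing. Heart rate and mean blood pressure were taken during nonpacing intervals. Values are percent change from control. The vehicle was 5% dextrose in water/tragacanth. Activity was defined as ≥12% prolongation of FRP or CT.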

Canis familiaris [10] = assay: Left ventricular refractory period was determined by intravenous administration of two dosages (high/low) of 3 mg/kg of compound in anesthetized dogs. Value was reported for experiment 1; type: functional, Canis lupus familiaris, Cardiac ventricle
Canis familiaris [11] = assay: Left ventricular refractory period was determined by intravenous administration of two dosages (high/low) of 3 mg/kg of compound in anesthetized dogs. Value was reported for experiment 2; type: functional, Canis lupus familiaris, Cardiac ventricle
Canis familiaris [12] = assay: Left ventricular refractory period was determined by intraduodenal administration of 30 mg/kg (high dose) of compound in anesthetized dogs. Value was reported for experiment 1; type: functional, Canis lupus familiaris, Cardiac ventricle; procedure, shortened: as §2
Canis familiaris [13] = assay: Left ventricular refractory period was determined by intraduodenal administration of 30 mg/kg (high dose) of compound in anesthetized dogs. Value was reported for experiment 2; type: functional, Canis lupus familiaris, Cardiac ventricle; procedure, shortened: as §2
Canis familiaris [14] = assay: Mean arterial blood pressure was determined by intraduodenal administration of two dosages of 30 mg/kg of compound in anesthetized dogs. Value was reported for experiment 1; type: functional, Canis lupus familiaris; procedure, shortened: as §2
Canis familiaris [15] = assay: Mean arterial blood pressure was determined by intraduodenal administration of two dosages of 30 mg/kg of compound in anesthetized dogs. Value was reported for experiment 2; type: functional, Canis lupus familiaris; procedure, shortened: as §2
Canis familiaris [16] = assay: Mean arterial blood pressure was determined by intraduodenal administration of two dosages of 10 mg/kg of compound in anesthetized dogs. Value was reported for experiment 1; type: functional, Canis lupus familiaris; procedure, shortened: as §2
Canis familiaris [17] = assay: Mean arterial blood pressure was determined by intraduodenal administration of two dosages of 10 mg/kg of compound in anesthetized dogs. Value was reported for experiment 2; type: functional, Canis lupus familiaris; procedure, shortened: as §2
Canis familiaris [18] = organism: Canis familiaris; assay: In vitro electrophysiological evaluation in canine cardiac ventricular muscle reported as maximum % change for conduction time(CT) at 0.1-10 uM concentration range; concentration at which it occurred is 0.1 uM.; type: functional, Canis lupus familiaris, Muscle tissue
Procedure, shortened: (§3)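 Canine right ventricle and papillary muscle strips in oxygenated Tyrode's solution, fitted with stimulating and recording electrodes. The extra-stimulus conduction-interval method was adapted for in vitro use. FRP and CT were read from a conduction-interval curve before and after various compound concentrations, and expressed as percent change from control. Compounds were taken from 10 mM deionized-water stock into Tyrode's. Each strip was used once as its own control.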

Canis familiaris [19] = organism: Canis familiaris; assay: In vitro electrophysiological evaluation in canine cardiac ventricular muscle reported as % change for the functional refractory period (FRP) at 10 uM at concentration range of 0.1-10 uM; design: species or system Canis lupus familiaris, Muscle tissue; procedure, shortened: as §3
Canis familiaris [20] = organism: Canis familiaris; assay: In vitro electrophysiological evaluation in canine cardiac ventricular muscle reported as maximum % change for functional refractory period (FRP) at 0.1-10 uM concentration range; concentration at which it occurred is 10 uM.; design: species or system Canis lupus familiaris, Muscle tissue; procedure, shortened: as §3
Canis familiaris [21] = organism: Canis familiaris; assay: In vitro electrophysiological evaluation in canine cardiac Purkinje fibres reported as percent change Vmax at 10 uM at concentration range of 0.1-100 uM; Minimal (<10% decrease or increase in Vmax).; type: functional, organism-based; settings: Canis lupus familiaris, Purkinje fiber
Procedure, shortened: (§4)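 Canine cardiac Purkinje fibres, intracellular microelectrode recording, paced at a basic cycle length of 1 s. APD95 and Vmax read simultaneously. Compound: 10 mM stock in deionized water, diluted into Tyrode's solution, tested over the stated concentration range. Each fibre used once as its own control. Result is % change from control, given at 10 µM or as the maximum with its concentration. M = <10% decrease or an increase in Vmax.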

Canis familiaris [22] = organism: Canis familiaris; assay: In vitro electrophysiological evaluation in canine cardiac Purkinje fibres reported as percent change Vmax at 10 uM at concentration range of 0.1-10 uM; Minimal (<10% decrease or increase in Vmax).; type: functional; settings: Canis lupus familiaris, Purkinje fiber; procedure, shortened: as §4
Canis familiaris [23] = organism: Canis familiaris; assay: In vitro electrophysiological evaluation in canine cardiac Purkinje fibres reported as percent change Vmax at 10 uM at concentration range of 1-100 uM; type: functional; settings: Canis lupus familiaris, Purkinje fiber; procedure, shortened: as §4
Canis familiaris [24] = organism: Canis familiaris; assay: (§5) In vitro electrophysiological evaluation in canine cardiac occurred is 100 uM.; type: functional; settings: Canis lupus familiaris; Heart
Canis familiaris [25] = organism: Canis familiaris; assay: as §5; type: functional; settings: Canis lupus familiaris; Heart; remark: listed apart in the source
Canis familiaris [26] = organism: Canis familiaris; assay: In vitro electrophysiological evaluation in canine cardiac Purkinje fibres reported as percent change Vmax at 10 uM at concentration range of 0.1-100 uM; type: functional; settings: Canis lupus familiaris, Purkinje fiber; procedure, shortened: as §4
Canis familiaris [27] = organism: Canis familiaris; assay: In vitro electrophysiological evaluation in canine cardiac ventricular muscle reported as % change for conduction time(CT) at 0.1-10 uM concentration range; Minimal (<10% decrease or increase inCT).; type: functional, Canis lupus familiaris, Muscle tissue
Canis familiaris [28] = organism: Canis familiaris; assay: as §5; type: functional, organism-based; settings: Canis lupus familiaris; Heart
Canis familiaris [29] = organism: Canis familiaris; assay: as §5; type: functional; settings: Canis lupus familiaris; Heart; remark: listed apart in the source
Canis familiaris [30] = organism: Canis familiaris; assay: In vitro electrophysiological evaluation in canine cardiac Purkinje fibres reported as maximum percent change Vmax concentration range of 0.1-10 uM; Minimal (<10% decrease or increase in Vmax).; type: functional; settings: Canis lupus familiaris; Purkinje fiber; procedure, shortened: as §4
Canis familiaris [31] = organism: Canis familiaris; assay: (§6) In vitro electrophysiological activity in canine cardiac occurred is 10 uM.; type: functional, Canis lupus familiaris, Heart
Canis familiaris [32] = organism: Canis familiaris; assay: (§7) In vitro electrophysiological activity in canine cardiac occurred is 1 uM.; type: functional, Canis lupus familiaris, Heart
Canis familiaris [33] = organism: Canis familiaris; assay: as §6; type: functional, Canis lupus familiaris, Heart; remark: listed apart in the source
Canis familiaris [34] = organism: Canis familiaris; assay: as §7; type: functional, Canis lupus familiaris, Heart; remark: listed apart in the source
Canis familiaris [35] = organism: Canis familiaris; assay: In vitro electrophysiological evaluation in canine cardiac Purkinje fibres reported as % change for action potential duration at 10 uM at 1-100 uM concentration range; type: functional, Canis lupus familiaris, Purkinje fiber; procedure, shortened: as §4
Canis familiaris [36] = organism: Canis familiaris; assay: In vitro electrophysiological evaluation in canine cardiac Purkinje fibres reported as % change for action potential duration at a concentration of 10 uM; type: functional, Canis lupus familiaris, Purkinje fiber; procedure, shortened: as §4
Canis familiaris [37] = organism: Canis familiaris; assay: In vitro electrophysiological activity in canine cardiac occurred is 100 uM.; type: functional, Canis lupus familiaris, Heart
Canis familiaris [38] = organism: Canis familiaris; assay: as §7; type: functional, Canis lupus familiaris, Heart; remark: listed apart in the source

OC1C2CCN(CC2)C1CCCc1ccc(Cl)cc1 (stereo not drawn)
HR (Canis familiaris [1]): -14% | HR (Canis familiaris [2]): -9% | CT (Canis familiaris [3]): 7% | CT (Canis familiaris [4]): 8% | CT (Canis familiaris [5]): 5% | CT (Canis familiaris [6]): 4% | HR (Canis familiaris [7]): -6% | HR (Canis familiaris [8]): -7% | LV FRP (Canis familiaris [9]): 4% and 7% | FRP (Canis familiaris [10]): 12% | FRP (Canis familiaris [11]): 8% | LV FRP (Canis familiaris [12]): 3% | LV FRP (Canis familiaris [13]): 9% | Mean blood pressure (Canis familiaris [14]): 14% | Mean blood pressure (Canis familiaris [15]): -3% | Mean blood pressure (Canis familiaris [16]): 14% | Mean blood pressure (Canis familiaris [17]): 0% | CT (Canis familiaris [18]): 11% | FRP (Canis familiaris [19]): 21% | FRP (Canis familiaris [20]): 21% | Vmax (Canis familiaris [21]): < 10% | Vmax (Canis familiaris [22]): < 10% | Vmax (Canis familiaris [23]): -13% | Vmax (Canis familiaris [24]): 100% | Vmax (Canis familiaris [25]): 100% | Vmax (Canis familiaris [26]): -24% and -20% | CT (Canis familiaris [27]): <10% | Vmax (Canis familiaris [28]): -48% | Vmax (Canis familiaris [29]): 100% | Vmax (Canis familiaris [30]): < 10% | APD95 (Canis familiaris [31]): 14% and 40% | APD95 (Canis familiaris [32]): 25% and 15% | APD95 (Canis familiaris [33]): 13% | APD95 (Canis familiaris [34]): 30% | APD95 (Canis familiaris [35]): 13% | APD95 (Canis familiaris [36]): 12% | APD95 (Canis familiaris [37]): -24% and -7% | APD95 (Canis familiaris [38]): 41%
